Assay results published in ChEMBL document CHEMBL1938254, “Semisynthetic neoboutomellerone derivatives as ubiquitin-proteasome pathway inhibitors” (Bioorg Med Chem, 2012).

What was measured:
Format in all cases: cell-based
DLD-1 [1] = assay: Inhibition of 20S proteasome in human DLD1 cells transfected with 4Ub-Luc gene assessed as bioluminescence induction factor at 1 uM after 8 hrs by luciferase reporter gene assay relative to epoxomicin
Outline: (§1)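 Stably transfected DLD-1 cells expressing 4Ub-Luc reporter, cultured in MEM with 5% heat-inactivated serum. Seeded at 10⁴ cells/well and treated with compound or solvent for 8 h. Luciferase activity in lysates read by luminometer. Induction factor = signal of treated over untreated cells, normalised to epoxomicin at 10^-7 M run in parallel (set to 100). IF ≥10 counted active.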

DLD-1 [2] = assay: Inhibition of 20S proteasome activity in human DLD1 cells transfected with 4Ub-Luc gene assessed as bioluminescence induction factor at 10 uM after 8 hrs by luciferase reporter gene assay relative to epoxomicin; outline: as §1
DLD-1 [3] = assay: Inhibition of 20S proteasome in human DLD1 cells transfected with 4Ub-Luc gene assessed as bioluminescence induction factor at 5 uM after 8 hrs by luciferase reporter gene assay relative to epoxomicin; outline: as §1

Compound | fold change (FC) (DLD-1 [1]) | fold change (FC) (DLD-1 [2]) | fold change (FC) (DLD-1 [3])
C=C(C(=O)[C@H](OC(C)=O)[C@@H](C)[C@H]1[C@@H](OC(C)=O)C[C@@]2(C)[C@@H]3CC[C@H]4[C@H](C)C(=O)C[C@H](O)[C@@]45C[C@@]35CC[C@]12C)[C@@H](C)CO | 1.6 | 74 | 11
C=C(C(=O)[C@H](OC(C)=O)[C@@H](C)[C@H]1[C@@H](OC(C)=O)C[C@@]2(C)[C@@H]3CC[C@H]4[C@H](C)C(=O)C=C[C@@]45C[C@@]35CC[C@]12C)[C@@H](C)C=O | 1 | 31 | 70
C=C(C(=O)[C@H](OC(C)=O)[C@@H](C)[C@H]1[C@@H](OC(C)=O)C[C@@]2(C)[C@@H]3CC[C@H]4[C@H](C)C(=O)C=C[C@@]45C[C@@]35CC[C@]12CO)[C@@H](C)CO | 1.2 | 1.1 | 12
C=C(C(=O)[C@H](OC(C)=O)[C@@H](C)[C@H]1[C@@H](OC(C)=O)C[C@@]2(C)[C@@H]3CC[C@H]4[C@H](C)C(=O)C=C[C@@]45C[C@@]35CC[C@]12C)[C@@H](C)CO[C@@]1(C)O[C@@H]2O[C@@H](COC(C)=O)[C@H](OC(C)=O)[C@@H](OC(C)=O)[C@@H]2O1 | 2 | 48 | 59
C=C(C(=O)[C@H](O)[C@@H](C)[C@H]1[C@@H](OC(C)=O)C[C@@]2(C)[C@@H]3CC[C@H]4[C@H](C)C(=O)C=C[C@@]45C[C@@]35CC[C@]12C)[C@@H](C)COS(=O)(=O)O | 0.9 | 0.9 | 0.8
CC(=O)O[C@H]1C[C@@]2(C)[C@@H]3CC[C@H]4[C@H](C)/C(=N/OCc5ccccc5)C=C[C@@]45C[C@@]35CC[C@]2(C)[C@H]1[C@H](C)[C@@H](OC(C)=O)C(=O)C(CNOCc1ccccc1)[C@@H](C)CO (stereo partly drawn) | 0.9 | 0.9 | 0.9
C=C(C(=O)[C@H](OC(=O)CCC(=O)O)[C@@H](C)[C@H]1[C@@H](OC(C)=O)C[C@@]2(C)[C@@H]3CC[C@H]4[C@H](C)C(=O)C=C[C@@]45C[C@@]35CC[C@]12C)[C@@H](C)COC(=O)CCC(=O)O | 1.2 | 1.2 | 1.1
C=C(C(=O)[C@H](OC(C)=O)[C@@H](C)[C@H]1[C@@H](OC(C)=O)C[C@@]2(C)[C@@H]3CC[C@H]4[C@H](C)C(=O)C=C[C@@]45C[C@@]35CC[C@]12C)[C@@H](C)COC(=O)CP(=O)(O)O | 1.1 | 1.4 | 1.1
CO/N=C1/C=C[C@]23C[C@]24CC[C@]2(C)[C@@H]([C@H](C)[C@@H](OC(C)=O)C(=O)C(CNOC)[C@@H](C)CO)[C@@H](OC(C)=O)C[C@@]2(C)[C@@H]4CC[C@H]3[C@@H]1C (stereo partly drawn) | 1 | 0.6 | 0.7
CC(=O)O[C@H]1C[C@@]2(C)[C@@H]3CC[C@H]4[C@H](C)C(=O)C=C[C@@]45C[C@@]35CC[C@]2(C)[C@H]1[C@H](C)C=O |  | 3 | 1.3
C=C(C(=O)[C@H](OC(C)=O)[C@@H](C)[C@H]1[C@@H](OC(C)=O)C[C@@]2(C)[C@@H]3CC[C@H]4[C@H](C)C(=O)C=C[C@@]45C[C@@]35CC[C@]12C)[C@@H](C)COC(=O)CN | 1.4 | 56 | 76
C=C(C(=O)[C@H](OC(C)=O)[C@@H](C)[C@H]1[C@@H](OC(C)=O)C[C@@]2(C)[C@@H]3CC[C@H]4[C@H](C)C(=O)C=C[C@@]45C[C@@]35CC[C@]12C)[C@H](C)CO | 1.1 | 88 | 51
C=C(C(=O)[C@H](OC(C)=O)[C@@H](C)[C@H]1[C@@H](OC(C)=O)C[C@@]2(C)[C@@H]3CC[C@H]4[C@H](C)C(=O)C=C[C@@]45C[C@@]35CC[C@]12C)[C@@H](C)CN1C(=O)CN(CCCN(CCCCN(CCCNC(=O)OC(C)(C)C)C(=O)OC(C)(C)C)C(=O)OC(C)(C)C)C1=O | 1 | 37 | 30
